High-throughput results deposited in PubChem by The Scripps Research Institute Molecular Screening Center.
The list is not random: actives were taken first. Their share in the collection is about 1.8%.
M4 ag: human M4 muscarinic receptor agonists, primary screen, CHO-K1 cells, Fluo-8 calcium fluorescence | hit rate 0.14% among 360,000 | Muscarinic acetylcholine receptor M4 (Homo sapiens), P08173 | CHO-K1 hM4/Gqi5; vehicle 0%, full acetylcholine response 100% | activation, % at 3 µM | AID 624127, 2012;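 active = activation above the run mean over all test wells plus 3 SD, cut at about 32% in these data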;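 also: peak over basal fluorescence ratio per well then scaled between controls; 0% = DMSO wells and 100% = acetylcholine at EC100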
Target sequence (P08173 whole entry, looked up): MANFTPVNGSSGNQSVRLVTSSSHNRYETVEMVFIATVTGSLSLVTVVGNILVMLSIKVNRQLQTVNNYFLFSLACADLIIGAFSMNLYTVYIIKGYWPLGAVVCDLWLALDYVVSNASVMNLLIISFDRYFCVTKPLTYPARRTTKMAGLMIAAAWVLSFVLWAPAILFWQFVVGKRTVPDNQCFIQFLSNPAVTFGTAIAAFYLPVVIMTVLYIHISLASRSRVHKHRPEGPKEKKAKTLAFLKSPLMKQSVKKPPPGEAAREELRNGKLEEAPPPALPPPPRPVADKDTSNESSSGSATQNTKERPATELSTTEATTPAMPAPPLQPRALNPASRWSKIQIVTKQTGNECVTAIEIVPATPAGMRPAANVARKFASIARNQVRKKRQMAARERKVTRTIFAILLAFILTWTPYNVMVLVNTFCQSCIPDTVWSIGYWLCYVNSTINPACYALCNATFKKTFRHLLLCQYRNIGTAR
M4 antag: human M4 muscarinic receptor antagonists, primary screen, CHO cells, Fluo-8 calcium fluorescence; Muscarinic acetylcholine receptor M4 (Homo sapiens), P08173; CHO-hM4 cells, ACh EC80; inhibition, % at 3 µM; hit rate 0.73% among 360,000;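 active = inhibition above its plate's cutoff, the mean inhibition of sample wells plus 3 SD, cut at about 27% in these data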;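 also: 0% = acetylcholine EC80 with DMSO and 100% = DMSO without agonist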
M5 PAM: human M5 muscarinic receptor positive allosteric modulators, primary screen, CHO-K1 cells, Fluo-8 calcium fluorescence; CHO-K1 hM5, ACh EC20 PAM; 0% = ACh EC20, 100% = ACh EC100; AID 624038, 2012; hit rate 0.3% among 360,000; activation, % at 3 µM;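 active = activation above the run cutoff, the mean activation of all test compounds plus 3 SD, cut at about 18% in these data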
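Assay system: CHO-K1 hM5 cells. Also added: acetylcholine at EC20 concentration, added after compound. Dosing: 3 µM, single dose. Times: compound preincubation 140 s before EC20 acetylcholine addition. Signal: Fluo-8 calcium fluorescence. Measure: % activation relative to EC20 and EC100 ACh responses. Repeats: singlicate, one well per test compound.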
CHRM4 PAM: human M4 muscarinic receptor positive allosteric modulators, primary screen, CHO-K1 cells, Fluo-8 calcium fluorescence; Muscarinic acetylcholine receptor M4 (Homo sapiens), P08173; CHO-K1 hM4/Gqi5, ACh EC20; 0% = ACh EC20, 100% = maximal ACh; activation, % at 3 µM; hit rate 0.4% among 360,000;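 active = activation above its plate's cutoff, the mean activation of sample wells plus 3 SD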
M5 ag: human M5 muscarinic receptor agonists, primary screen, CHO-K1 cells, Fluo-8 calcium fluorescence. Muscarinic acetylcholine receptor M5 (Homo sapiens), P08912. CHO-K1 hM5 cells; 0% DMSO wells, 100% maximal acetylcholine response. activation, % at 3 µM. hit rate 0.19% among 360,000. AID 624037, 2012;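 active = activation above the run's mean over test compounds plus 3 SD, cut at about 23% in these data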;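 also: signal is peak over basal fluorescence ratio across the kinetic read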
CHRM5 antagonist: human M5 muscarinic receptor antagonists, primary screen, CHO cells, Fluo-8 calcium fluorescence | CHO-hM5 cells, ACh EC80 | hit rate 0.59% among 360,000 | AID 624040, 2012 | inhibition, % at 3 µM;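 active = inhibition above a per-plate cutoff, the mean of that plate's test compounds plus 3 SD, cut at about 27% in these data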;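 also: 0% = acetylcholine EC80 with DMSO and 100% = DMSO without agonist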
* marks the source's active call; other numbers are inactive results.

SMILES	M4 ag	M4 antag	M5 PAM	CHRM4 PAM	M5 ag	CHRM5 antagonist
Cc1ccc(S(=O)(=O)N2CCCC2C(=O)NCc2ccccc2Cl)cc1 (centres undefined)	1	2	19*	0	3	-16
O=[N+]([O-])c1ccc(S(=O)(=O)CC2CSc3nc4ccccc4n32)cc1 (centres undefined)	0	8	-6	33*	3	5
CC(=O)c1cccc(OCc2cc(C(=O)N(C)Cc3cnccn3)no2)c1	3	-8	1	5	1	1
CN1OC[C@@H]2CN(Cc3ccc4c(c3)OCO4)[C@H](c3ccc(N4CCCCC4)cc3)C[C@@H]21	-1	-16	1	9	0	6
Cc1ccc(CNC(=O)Cc2noc3ccccc23)cc1	1	-2	3	-2	0	9
COc1ccccc1NC(=O)CSCc1nc2ccccc2[nH]1	2	-4	-2	21*	-2	-1
COCCCn1c(SCC(=O)NC(C)C)nnc1-c1ccccc1	1	2	19*	8	-1	-15
CC(C)Nc1nc(-c2ccccc2CO)c2sccc2n1	2	-24	-3	2	-2	-3
O=C(Nc1cccc(S(=O)(=O)NC2=NCCC2)c1)c1ccc(=O)[nH]c1	2	6	2	6	0	1
CCC(=O)C1CCCN(C(=O)c2ccc(OC3CCN(C(=O)CCOC)CC3)cc2)C1 (centres undefined)	0	0	-6	0	0	-1
CCN(Cc1ccncc1)C(=S)Nc1ccccc1	1	-12	-7	7	-2	0
COc1ccc(C(=O)C2CCCN(C(=O)Cn3nc(C)cc3C)C2)cc1F (centres undefined)	2	29*	-4	12	2	5
CC(=O)Oc1ccc2ccc3ccc(C(C)=O)cc3c2c1	2	-2	1	0	0	14
Cc1nccn1-c1c2c(c(C#N)c3nc4ccccc4n13)CCCC2	1	-4	4	6	-1	4
O=C(O)CN(c1ccccn1)S(=O)(=O)c1ccc(Cl)cc1	0	-4	13	20*	-2	-8
COc1ccc(N(Cc2ccccc2)N=O)cc1	0	5	3	-2	-2	1
C[C@H](CO)N1C[C@H](C)[C@@H](CN(C)Cc2ccncc2)Oc2ccc(NC(=O)CCCCCC(=O)Nc3ccccc3N)cc2C1=O	2	4	5	1	0	4
CN1CCN(S(=O)(=O)c2ccc(NC(=O)c3cccc(S(=O)(=O)N4CCCC4)c3)cc2)CC1	1	37*	-21	-19	-6	29*
CCCCN1C(=O)C(CC(=O)NC2CCCCC2)CC(C(=O)N2CCCCCC2)=C1C (centres undefined)	0	8	-2	0	0	0
O=C(C[n+]1ccccc1)Nc1ccc(Oc2ccccc2)cc1	-1	47*	-26	-26	-15	6
CC1(C(=O)OCC(=O)Nc2nnc(-c3ccccc3)o2)CC1(Cl)Cl (centres undefined)	1	-12	-1	8	1	1
CC(C)(C)n1nnnc1C(c1cccc(C#N)c1)N1CCN2CCCC2C1 (centres undefined)	0	-3	2	-1	-6	-3
O=C(N/C(=C/c1cccc([N+](=O)[O-])c1)C(=O)N1CCCCCC1)c1cccs1	1	-6	0	8	0	-2
O=S(=O)(Nc1ccc(Cc2ccncc2)cc1)c1ccc(Cl)c(Cl)c1	8	34*	-21	-33	-7	7
c1ccc(-c2nnc(-c3ccccc3)o2)cc1	1	-9	1	4	-1	6
SMILES	M4 ag	M4 antag	M5 PAM	CHRM4 PAM	M5 ag	CHRM5 antagonist
COc1ccc2c(c1)cc1c(=O)n(CC(=O)NC(C)CCc3ccccc3)nc(C)n12 (centres undefined)	1	-14	6	15*	-4	-11
CCCCCCCCn1ccc(=N)cc1	0	-12	20*	-3	-13	-26
COc1cccc(CN2CCNC(=O)C2CC(=O)NCCCN2CCCC2=O)c1 (centres undefined)	0	-5	7	15*	-1	-11
Clc1ccc2c(c1)C(N1CCNCC1)Cc1ccccc1S2 (centres undefined)	11	82*	-30	-15	-10	97*
COc1ccc(NC(=O)c2sc3nc(C)cc(C)c3c2N)cc1	1	-5	5	4	0	2
Cc1ccc(N2CCCn3c2cc(C)c(C#N)c3=O)cc1Cl	1	1	6	38*	-1	-5
COc1ccc(CCNC(=O)CN2CCN(Cc3ccccc3F)C2=O)cc1OC	0	10	5	14	2	7
O=C(O)C1Nc2c(C(F)(F)F)ccc(Cl)c2C2C=CCC12 (centres undefined)	2	-29	19*	1	-2	-9
COc1ccc(/C=N/NC(=O)c2ccc(N)cc2)cc1Cn1cc([N+](=O)[O-])cn1	2	-1	-2	-4	0	6
Cc1ccc2c(c1)cc1c(=O)n(CC(=O)N3CCCC3)nc(C)n12	1	-3	0	4	-2	-4
CCN(CC)CCOC(c1ccccc1)c1ccc(C)cc1 (centres undefined)	2	43*	-19	-17	-8	75*
CCCOc1ccc(C(=O)NC(=S)NNC(=O)c2c(-c3ccccc3)noc2C)cc1	32*	10	-16	-9	19	16
CCOC(=O)C1CCC(CNCc2ccc(Cl)cc2)CC1 (centres undefined)	2	42*	-15	-14	-7	21
CCc1ccc(NC(=O)CS(=O)CC(=O)NCC2OCCc3ccccc32)cc1 (centres undefined)	0	-5	3	0	-5	-1
CN(C)S(=O)(=O)c1ccc(Cl)c(NC(=O)COC(=O)/C=C/c2ccco2)c1	1	-14	7	2	2	-5
